The text below walks through data of ChEMBL document CHEMBL1141377 (J Nat Prod, 2007).

The target in one data set is Trypsin (Homo sapiens) (UniProt P07477+P07478+P35030). The experiment in a line: Inhibition of trypsin up to 100 uM. The data set is classed as protein assay.
The next data set concerns NCI-H460. As to the kind of experiment: Cytotoxicity against human H460 cell line. It counts as functional, cell-based.
For a further data set, the system named is MDA-MB-231. The experiment in a line: Cytotoxicity against human MDA-MB-231 cell line. The data set is classed as functional, cell-based.
Another data set is filed under the species Homo sapiens. As to the kind of experiment: Inhibition of chymotrypsin up to 100 uM.
The next data set has as its system PBMC. As to the kind of experiment: Inhibition of LPS-induced TNFalpha production in human PBMC. The data set is classed as functional, cell-based. The method in brief:
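Human PBMC isolated from heparinized healthy-donor blood on 80% Percoll, washed twice in PBS, in RPMI1640 with 10% heat-inactivated FCS. Cells preincubated 1 h with compound or DMSO (final 0.1%), then stimulated with LPS (1 μg/mL). After overnight culture, supernatant TNF-α measured. IC50 reported.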

Another data set relates to HCT-116. As to the kind of experiment: Cytotoxicity against human HCT116 cell line. It counts as cell-based.
Data set [1] can be described thus: Stability in neutral pH after 24 hrs. It counts as physicochemical. Conditions: read-out: Stability. In short, it runs like this:
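Compound solutions in 20% MeOH incubated in horse serum or water at pH 7 for 24 h. Recovery estimated by HPLC.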

The target in a further data set is 20S proteasome. As to the kind of experiment: Inhibition of human 20S proteasome. The data set is classed as subcellular.
The nature of data set [2]: Stability in neutral pH after 48 hrs. Conditions: read-out: Stability. The data set is classed as physicochemical.
A short description of data set [3]: Stability in alkaline pH after 48 hrs. It counts as physicochemical. Conditions: read-out: Stability.

Activity calls are given as the source filed them. The rule behind the calls is not given here. Some results are limits rather than exact numbers.

For the compound `CCCCCC[C@H]1C(=O)N[C@@]2([C@@H](O)[C@@H]3C=CCCC3)C(=O)O[C@@]12C` [CINNABARAMIDE A], the result on Trypsin (Homo sapiens) and in the data set filed under Homo sapiens was inactive. Moreover, the IC50 was 1000 nM with NCI-H460, 1000 nM in the data set with MDA-MB-231, 500 nM with PBMC and 1 nM on 20S proteasome. In the data set with HCT-116, this compound returned an Activity of 10 nM. For the same compound, in data set [1], the remaining at 24 h was 50%.
Regarding `CCCCCC(O)[C@H]1C(=O)N[C@@]2([C@@H](O)[C@@H]3C=CCCC3)C(=O)O[C@@]12C` (stereo partly specified) [CINNABARAMIDE B], the outcome on Trypsin (Homo sapiens) and in the data set filed under Homo sapiens was inactive. The remaining at 24 h in data set [1] turned out to be 50%. Inhibition against 20S proteasome was half-maximal at 245 nM (IC50).
For `CCCCCC[C@H]1C(=O)N[C@@]2(C[C@@H]3C=CCCC3)C(=O)O[C@@]12C` [CINNABARAMIDE C], the outcome at Trypsin (Homo sapiens) and in the data set filed under Homo sapiens was inactive. For the same compound, the remaining at 24 h in data set [1] worked out at 50%. Besides, the IC50 against 20S proteasome turned out to be 12 nM.
Regarding `CCCCCC(O)[C@H]1C(=O)N[C@](C(=O)O)([C@@H](O)[C@@H]2C=CCCC2)[C@@]1(C)O` (stereo partly specified) [CINNABARAMIDE D], the outcome at Trypsin (Homo sapiens) and in the data set filed under Homo sapiens was inactive. The compound also displayed a half-maximal inhibitory concentration (IC50) on 20S proteasome of 100 nM.
With `CCCCCC[C@H]1C(=O)N[C@](C(=O)O)([C@@H](O)[C@@H]2C=CCCC2)[C@@]1(C)O` [CINNABARAMIDE E], the outcome on Trypsin (Homo sapiens) and in the data set listed under Homo sapiens was inactive. The compound also came in with an IC50 at 20S proteasome of 136 nM.
As for `CCCCCC[C@H]1C(=O)N[C@](C(=O)SC[C@H](NC(C)=O)C(=O)O)([C@@H](O)[C@@H]2C=CCCC2)[C@@]1(C)O` [CINNABARAMIDE F], the remaining at 48 h in data set [2] was greater than 90%. The result on Trypsin (Homo sapiens) and in the data set listed under Homo sapiens was inactive. The IC50 against 20S proteasome was 6 nM.
Regarding `CCCCCC[C@H]1C(=O)N[C@](C(=O)SC[C@H](NC(C)=O)C(=O)OC)([C@@H](O)[C@@H]2C=CCCC2)[C@@]1(C)O` [CINNABARAMIDE G], the remaining at 48 h in data set [3] came to 45%; in [2] it was 90%. For the same compound, the outcome at Trypsin (Homo sapiens) and in the data set filed under Homo sapiens was inactive. For the same compound, at 20S proteasome, the IC50 was 0.6 nM.
